Here are results for eleven molecules from ChEMBL document CHEMBL1154430, “Synthesis, characterization and pharmacological evaluation of amide prodrugs of ketorolac” (Eur J Med Chem, 2008).

Broadly, the half-life is the time in which the quantity being followed falls by half.

The nature of data set [1]: Solubility in water. The class given is physicochemical. The settings on record: buffer.
The nature of data set [2]: Solubility in 1.0N HCl. The class given is physicochemical. The following applies: buffer.
Data set [3] is described as follows: Chloroform-PBS partition coefficient, log K at pH 7.4. Type of data set: physicochemical.
Data set [4] can be described thus: Chloroform-acidic buffer partition coefficient, log K at pH 1.4. Type of data set: physicochemical.
A short description of data set [5]: Protein binding in plasma in pH 7.4 at 20 ug/ml by spectrophotometry. The class given is ADME, cell-free. The settings on record: read-out: PB (converted). The essentials:
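Prodrug solution in PBS pH 7.4. Membrane washed with distilled water, then with pH 7.4 buffer, before use. Withdrawn samples diluted with 1 mL phosphate buffer and prodrug concentration measured spectrophotometrically.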

Data set [6] is described as follows: Metabolic stability in stimulated intestinal fluid assessed as half life at 10 mg by HPLC. The following applies: simulated intestinal fluid. Type of data set: ADME. The essentials: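 10 mg in 2 mL acetonitrile added to 88 mL SIF (pH 7.4). Aliquots chilled in freezing mixture to arrest hydrolysis, vortexed 5 min and centrifuged 5 min. Supernatant analysed on C18 reversed-phase HPLC (acetonitrile:water 50:50), UV at 247 nm.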

The nature of data set [7]: Metabolic stability in human plasma assessed as half life at 10 mg by HPLC. The class given is ADME, cell-free. The essentials: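 10 mg in 2 mL acetonitrile added to 88 mL 80% human plasma (80:20 plasma:phosphate buffer pH 7.4) at 37 ± 0.5 °C. Samples taken at 10, 20, 30, 40, 50 and 60 min and chilled in freezing mixture to stop hydrolysis. Then vortexed 5 min, centrifuged, and supernatant run on C18 reversed-phase HPLC (acetonitrile:water 50:50), UV at 247 nm.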

The test system of data set [8] is Rattus norvegicus. As to the kind of experiment: Antiinflammatory activity against carrageenan-induced paw edema in po dosed Wistar rat at dose equivalent to 2.5 mg/kg ketorolac after 2 hrs. The class given is functional. The essentials: (§1)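 Wistar albino rats, 100–200 g, seven groups of three including control and standard. Initial right hind paw volume measured by plethysmometer before dosing. Oral dose in 1% CMC suspension, prodrugs equivalent to 2.5 mg/kg ketorolac. Anti-inflammatory activity reported as percentage at 2 and 6 h after administration.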
(In general: The carrageenan paw model is a standard test of acute inflammation.)

The test system of data set [9] is Rattus norvegicus. As to the kind of experiment: Antiinflammatory activity against carrageenan-induced paw edema in po dosed Wistar rat at dose equivalent to 2.5 mg/kg ketorolac after 6 hrs. The class given is functional. The essentials: as §1
In data set [10] the test system is Rattus norvegicus. Put plainly: Analgesic activity in po dosed Wistar rat […] assessed as reaction time for tail withdrawal at dose equivalent to 1.2 mg/kg of ketorolac after 30 mins by tail flick method. Type of data set: functional. The essentials: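 Wistar rats, 100–200 g, groups of three. Tail-flick test on a […] analgesiometer with a thermal stimulus. Current set so that more than 90% of rats flick within 5–9 s, and slow responders rejected. Dose equivalent to 1.2 mg/kg given orally in 1% sodium carboxymethylcellulose suspension. %Analgesia = [1 − […]]×100, from reaction times before (T₁) and after (T₂) dosing.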
In general terms: In hot-plate and tail-flick tests a longer latency is read as antinociception.

A short description of data set [11]: Solubility in 0.1 N NaOH. Type of data set: physicochemical.
Data set [12] has as its system Rattus norvegicus. As to the kind of experiment: Antiinflammatory activity against carrageenan-induced paw edema in Wistar rat at 2.5 mg/kg, po after 2 hrs. The class given is functional. The essentials: as §1
Data set [13] has as its system Rattus norvegicus. Put plainly: Antiinflammatory activity against carrageenan-induced paw edema in Wistar rat at 2.5 mg/kg, po after 6 hrs. The class given is functional. The essentials:
as §1

The subject of data set [14] is Rattus norvegicus. Put plainly: Gastrointestinal toxicity in Wistar rat assessed as ulcerogenic indicates at dose equivalent to 1.2 mg/kg of ketorolac orally administered for 5 days. The class given is organism-based. Set-up: dose 1.2 mg/kg, route oral. The following applies: in vivo, po, 120 h. The essentials: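 Male Wistar rats, 130–150 g, groups of three including control and standard. Suspended in 2% w/v acacia and given orally at dose equivalent to 1.2 mg/kg ketorolac daily for 5 days. Rats fasted after the last dose, then decapitated. Stomach opened and washed, and lesions larger than 0.5 mm counted visually under a 2× binocular magnifier.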

[15] abbreviates: chloroform/acidic buffer, pH 1.4.

In the case of `CCOC(=O)CC(NC(=O)C1CCn2c(C(=O)c3ccccc3)ccc21)C(=O)OCC` (racemic), the solubility result in data set [1] and in data set [2] was “Insoluble” in each case. For the same molecule, the K worked out at 18.26 in data set [3] (chloroform/PBS, pH 7.4) and 330.12 in data set [4] (setting [15]). Besides, in [5], the fraction unbound at 20 ug/ml is 0.55. Moreover, the results for the half-life in data set [6] and in data set [7] were 2.13 h and 0.45 h, respectively. Also, the results for the Activity in data set [8], in [9] and in data set [10] were 44%, 57.72% and 54%, respectively.

With `CCOC(=O)CCC(NC(=O)C1CCn2c(C(=O)c3ccccc3)ccc21)C(=O)OCC` (racemic), the solubility entry in data set [1] and in [2] was “Insoluble” in each case. The K in data set [3] (chloroform/PBS, pH 7.4) is reported as 18.08; in data set [4] (setting [15]), 319.5. In addition, in data set [5], the fraction unbound at 20 ug/ml is 0.55. The half-life in data set [6] was 2.13 h; in [7], 0.45 h. The Activity in data set [8] came out at 44%; in [9], 49%; in [10] it was 54%.

As to `CCOC(=O)C(C)NC(=O)C1CCn2c(C(=O)c3ccccc3)ccc21` (racemic), the solubility result in [1] and in [2] was “Insoluble” throughout. In addition, the K in data set [3] (chloroform/PBS, pH 7.4) was 15.61; in data set [4] (setting [15]) it was 256.73. In data set [5], the fraction unbound at 20 ug/ml was 0.811. Moreover, the half-life in data set [6] was 2.67 h; in [7], 0.987 h. The Activity in data set [8] is 27%; in data set [9], 43%; in [10] it was 26%.

For the molecule `CCOC(=O)C(NC(=O)C1CCn2c(C(=O)c3ccccc3)ccc21)C(C)C` (racemic), the solubility result in [1] and in data set [2] was “Insoluble” in each case. Also, the K worked out at 20 in [3] (chloroform/PBS, pH 7.4) and 380.6 in [4] (setting [15]). Further, in data set [5], the fraction unbound at 20 ug/ml was 0.55. Further, the values for the half-life in data set [6] and in data set [7] were 2.67 h and 0.65 h, respectively. Besides, the results for the Activity in [8], in data set [9] and in data set [10] were 33%, 49% and 36%, respectively.

For `CCOC(=O)C(CC(C)C)NC(=O)C1CCn2c(C(=O)c3ccccc3)ccc21` (racemic), the solubility entry in [1] and in data set [2] was “Insoluble” throughout. Also, the K in data set [3] (chloroform/PBS, pH 7.4) is 23.09; in [4] (setting [15]) it was 640. Also, the fraction unbound at 20 ug/ml in [5] was 0.55. The half-life is 2.67 h in data set [6] and 1.02 h in [7]. The results for the Activity in data set [8], in data set [9] and in data set [10] were 27%, 43% and 26%, respectively.

Consider `CCOC(=O)C(NC(=O)C1CCn2c(C(=O)c3ccccc3)ccc21)C(C)CC` (racemic), for which the solubility entry in data set [1] and in data set [2] was “Insoluble” throughout. In addition, the K in data set [3] (chloroform/PBS, pH 7.4) is reported as 23.87; in data set [4] (setting [15]), 656.8. The fraction unbound at 20 ug/ml in data set [5] was 0.55. In addition, the half-life in [6] is 2.13 h; in [7] it was 0.65 h. Moreover, the Activity in [8] is on record as 33%; in data set [9] it was 49%; in data set [10], 36%.

In the case of `CCOC(=O)C(Cc1ccccc1)NC(=O)C1CCn2c(C(=O)c3ccccc3)ccc21` (racemic), the solubility result in data set [1] and in data set [2] was “Insoluble” in each case. The K amounted to 23.18 in [3] (chloroform/PBS, pH 7.4) and 504.05 in [4] (setting [15]). For the same molecule, the fraction unbound at 20 ug/ml in data set [5] is 0.55. Further, the results for the half-life in [6] and in [7] were 2.13 h and 0.45 h, respectively. The Activity came out at 44% in [8], 49% in data set [9] and 54% in data set [10].

Turning to `CCOC(=O)CNC(=O)C1CCn2c(C(=O)c3ccccc3)ccc21` (racemic), the solubility result in [1] and in data set [2] was “Insoluble” each time. For the same molecule, the K in [3] (chloroform/PBS, pH 7.4) was 13.81; in [4] (setting [15]), 215.9. The fraction unbound at 20 ug/ml in data set [5] was 0.55. Also, the half-life in [6] was 2.13 h; in data set [7], 0.65 h. In addition, the Activity came to 33% in data set [8], 49% in data set [9] and 36% in data set [10].

Consider `CCOC(=O)CCNC(=O)C1CCn2c(C(=O)c3ccccc3)ccc21` (racemic), for which the solubility entry in data set [1] and in data set [2] was “Insoluble” throughout. For the same molecule, the K in [3] (chloroform/PBS, pH 7.4) was 15.33; in data set [4] (setting [15]), 250.25. Besides, the fraction unbound at 20 ug/ml in data set [5] was 0.621. Further, the half-life in data set [6] was 2.67 h; in data set [7], 0.882 h. Besides, the Activity in data set [8] is 33%; in data set [9], 49%.

Consider `CCOC(=O)C(Cc1c[nH]c2ccccc12)NC(=O)C1CCn2c(C(=O)c3ccccc3)ccc21` (racemic), for which the solubility result in [1] and in data set [2] was “Insoluble” in each case. The K in [3] was 21.42; in data set [4], 429.9. Moreover, in data set [5], the fraction unbound at 20 ug/ml was 0.55. Also, the half-life in data set [6] is 2.98 h; in [7] it was 0.825 h. In addition, the Activity in [8] was 27%; in [9] it was 43%; in data set [10], 26%.

Consider `O=C(c1ccccc1)c1ccc2n1CCC2C(=O)O` (stereo unspecified) [KETOROLAC], for which the solubility entry was “Soluble” in data set [11] and “Insoluble” in data set [2]. Also, the K in data set [3] (chloroform/PBS, pH 7.4) was 6.022; in data set [4] (setting [15]), 75.62. Also, the Activity is recorded as 64.24% in [12] and 54.21% in [13]. For the same molecule, the UI in data set [14] was determined as 23.2.
